Assay results reported in ChEMBL document CHEMBL1287662, “Potent neuroprotective role of novel melatonin derivatives for management of central neuropathy induced by acrylamide in rats” (2010).
Activity calls are given as the source filed them. No cut-off for these calls is given here.

Experiments:
[1] = tested on: Rattus norvegicus; assay: Neuroprotective activity in Sprague-Dawley rat assessed as protection against acrylamide-induced decrease of glutathione peroxidase level at 50 mg/kg, ip administered 10 mins before acrylamide challenge for 3 days per week for 3 weeks by spectrofluorometrically (reference value: -43%); set-up: scale not given: the % may be the effect or the level left; details: route intraperitoneal
[2] = tested on: Rattus norvegicus; assay: Neuroprotective activity in Sprague-Dawley rat assessed as protection against acrylamide-induced increase of LDH level at 50 mg/kg, ip administered 10 mins before acrylamide challenge for 3 days per week for 3 weeks by spectrofluorometrically (reference value: 67%); details: route intraperitoneal
[3] = tested on: Rattus norvegicus; assay: Neuroprotective activity in Sprague-Dawley rat assessed as protection against acrylamide-induced decrease of superoxide dismutase level at 50 mg/kg, ip administered 10 mins before acrylamide challenge for 3 days per week for 3 weeks by spectrofluorometrically (reference value: -32%); set-up: scale not given: the % may be the effect or the level left; details: route intraperitoneal
[4] = tested on: Rattus norvegicus; assay: Neuroprotective activity in Sprague-Dawley rat assessed as protection against acrylamide-induced decrease of creatine kinase level at 50 mg/kg, ip administered 10 mins before acrylamide challenge for 3 days per week for 3 weeks by spectrofluorometrically (reference value: -73%); set-up: scale not given: the % may be the effect or the level left; details: route intraperitoneal
[5] = tested on: Rattus norvegicus; assay: Neuroprotective activity in Sprague-Dawley rat assessed as protection against acrylamide-induced decrease in adrenaline level at 50 mg/kg, ip administered 10 mins before acrylamide challenge for 3 days per week […] by ELISA (reference value: -40%); type: functional; set-up: scale not given: the % may be the effect or the level left; details: route intraperitoneal
[6] = tested on: Rattus norvegicus; assay: Neuroprotective activity in Sprague-Dawley rat assessed as protection against acrylamide-induced decrease in dopamine level at 50 mg/kg, ip administered 10 mins before acrylamide challenge for 3 days per week […] by spectrofluorometrically (reference value: -16%); type: functional; set-up: scale not given: the % may be the effect or the level left; details: route intraperitoneal
[7] = tested on: Rattus norvegicus; assay: Neuroprotective activity in Sprague-Dawley rat assessed as protection against acrylamide-induced decrease in noradrenaline level at 50 mg/kg, ip administered 10 mins before acrylamide challenge for 3 days per week […] by ELISA (reference value: -21%); type: functional; set-up: scale not given: the % may be the effect or the level left; details: route intraperitoneal
[8] = tested on: Rattus norvegicus; assay: Neuroprotective activity in Sprague-Dawley rat assessed as protection against acrylamide-induced decrease of glutathione level at 50 mg/kg, ip administered 10 mins before acrylamide challenge for 3 days per week […] by spectrofluorometrically (reference value: -27%); type: functional; set-up: scale not given: the % may be the effect or the level left; details: route intraperitoneal
[9] = tested on: Rattus norvegicus; assay: Neuroprotective activity in Sprague-Dawley rat assessed as protection against acrylamide-induced increase of malondialdehyde level at 50 mg/kg, ip administered 10 mins before acrylamide challenge for 3 days per week […] by spectrofluorometrically (reference value: 31%); type: functional; details: route intraperitoneal
[10] = tested on: Rattus norvegicus; assay: Neuroprotective activity in Sprague-Dawley rat assessed as protection against acrylamide-induced neuronal damage at 50 mg/kg, ip administered 10 mins before acrylamide challenge for 3 days per week for 2 weeks by histopathology analysis; type: functional, organism-based; set-up: dose 50 mg/kg; details: in the assay text read “for 3 weeks” for “for 2 weeks”
Summary of the method: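 Rats (n = 10 per group) given agent at 50 mg/kg i.p. in 2% Tween 10 min before ACR at 50 mg/kg i.p., 3 days/week for 3 weeks. Brain tissue examined by light photomicrography for neuronal morphology (dark neurons, chromatin clumping, vacuoles), compared with control and ACR-only rats.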

**Q.** `COc1ccc2c(c1)c(CCNC(C)=O)c1sc(C3=C(c4ccccc4)CC(=N)C(C#N)=C3N)nn12` was tested. Which Activity [1] did it give?
**A.** The Activity was 8%.

**Q.** And the Activity [2]?
**A.** The Activity was -47%.

**Q.** And the Activity [3]?
**A.** The Activity was 71%.

**Q.** And the Activity [4]?
**A.** The Activity was 18%.

**Q.** And the Activity [5]?
**A.** Its Activity is 63%.

**Q.** What about the Activity [6] of the same molecule?
**A.** The Activity was 11%.

**Q.** What about the Activity [7] of the same molecule?
**A.** The Activity was 28%.

**Q.** And the Activity [8]?
**A.** Its Activity is 27%.

**Q.** What about the Activity [9] of the same molecule?
**A.** The Activity was -20%.

**Q.** Which results are given for `COc1ccc2c(c1)c(CCNC(C)=O)c1sc(-c3c(C(C)=O)nn(-c4ccccc4)c3N)nn12`?
**A.** Activity [1]: 5%; Activity [2]: -45%; Activity [3]: 65%; Activity [4]: 6%; Activity [5]: 60%; Activity [6]: 10%; Activity [7]: 14%; Activity [8]: 27%; Activity [9]: -19%

**Q.** `COc1ccc2c(c1)c(CCNC(C)=O)cn2-c1c[nH]nc1-c1ccccc1` was tested. Which Activity [1] did it give?
**A.** Its Activity is 3%.

**Q.** What about the Activity [2] of the same molecule?
**A.** The Activity was -40%.

**Q.** What about the Activity [3] of the same molecule?
**A.** Its Activity is 41%.

**Q.** What about the Activity [4] of the same molecule?
**A.** The Activity was 6%.

**Q.** What about the Activity [5] of the same molecule?
**A.** Its Activity is 60%.

**Q.** What about the Activity [6] of the same molecule?
**A.** Its Activity is 3%.

**Q.** What about the Activity [7] of the same molecule?
**A.** The Activity was 11%.

**Q.** What about the Activity [8] of the same molecule?
**A.** The Activity was 9%.

**Q.** And the Activity [9]?
**A.** Its Activity is -17%.

**Q.** `COc1ccc2[nH]cc(CCNC(C)=O)c2c1` [MELATONIN] was tested. Which Activity [1] did it give?
**A.** The Activity was 38%.

**Q.** And the Activity [2]?
**A.** Its Activity is -65%.

**Q.** And the Activity [10]?
**A.** Its Activity is “Active”.

**Q.** And the Activity [3]?
**A.** The Activity was 135%.

**Q.** And the Activity [4]?
**A.** The Activity was 59%.

**Q.** What about the Activity [5] of the same molecule?
**A.** Its Activity is 67%.

**Q.** And the Activity [6]?
**A.** The Activity was 33%.

**Q.** And the Activity [7]?
**A.** The Activity was 32%.

**Q.** What about the Activity [8] of the same molecule?
**A.** The Activity was 82%.

**Q.** And the Activity [9]?
**A.** Its Activity is -22%.

**Q.** Which Activity [1] does the source give for `COc1ccc2c(c1)c(CCNC(C)=O)cn2CN1CCOCC1` here?
**A.** Its Activity is 11%.

**Q.** And the Activity [2]?
**A.** Its Activity is -55%.

**Q.** And the Activity [3]?
**A.** Its Activity is 77%.

**Q.** And the Activity [4]?
**A.** Its Activity is 30%.

**Q.** And the Activity [5]?
**A.** The Activity was 65%.

**Q.** And the Activity [6]?
**A.** Its Activity is 19%.

**Q.** What about the Activity [7] of the same molecule?
**A.** The Activity was 28%.

**Q.** What about the Activity [8] of the same molecule?
**A.** The Activity was 27%.

**Q.** And the Activity [9]?
**A.** Its Activity is -21%.
